# Results from ChEMBL document CHEMBL1132178, “5-Amino-1-(chloromethyl)-1,2-dihydro-3H-benz[e]indoles: relationships between structure and cytotoxicity for analogues bearing different DNA minor groove binding subunits” (J Med Chem, 1999).
# pIC50: −log10 of the molar value.
# What was measured:
# CHO-AA8 = assay: Tested for growth inhibition against AA8 tumor cell line(chinese hamster ovary).; format: functional, cell-based, Cricetulus griseus
# Summary of the method: (§1)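 Log-phase cultures seeded in 96-well plates (200 AA8, 300 UV4 or 50 EMT6 cells/well), drug added after 24 h. Aerobic 4 h exposure at 37 °C under 5% CO2, then washed and regrown 4 days. Cell density read by sulforhodamine B staining. IC50 is the concentration giving 50% growth inhibition versus same-plate controls; mean of 2–5 determinations ± SEM.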
# EMT6 = assay: Tested for growth inhibition against EMT6 tumor cell line(murine mammary carcinoma).; format: functional, cell-based, Mus musculus; summary of the method: as §1
# UV4 = assay: The compound was tested for growth inhibition against UV4 tumor cell line(chinese hamster ovary).; format: functional, cell-based, Cricetulus griseus; summary of the method: as §1
# SK-OV-3 = assay: Tested for growth inhibition against SKOV3 tumor cell line(human ovarian).; format: functional, cell-based
# Summary of the method: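 Log-phase cultures of 600 SKOV3 cells/well in 96-well plates, drug added after 24 h. Aerobic 4 h exposure at 37 °C under 5% CO2, then washed and regrown 5 days. Growth read by sulforhodamine B staining. IC50 is the concentration giving 50% inhibition relative to same-plate controls; average of 2–5 determinations ± SEM.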
Structure (SMILES),"pIC50 (CHO-AA8; Cricetulus griseus, CHO-AA8)","pIC50 (EMT6; Mus musculus, EMT6)","pIC50 (UV4; Cricetulus griseus, UV4)","pIC50 (SK-OV-3; Homo sapiens, SK-OV-3)",pIC50 (CHO-AA8; cho-aa8),pIC50 (EMT6; emt6),pIC50 (UV4; uv4),pIC50 (SK-OV-3; sk-ov-3)
COc1ccc2[nH]c(C(=O)N3CC(CCl)c4c3cc(N)c3ccccc43)cc2c1 (stereo unspecified),8.89,9.01,9.08,8.73,–,–,–,–
CC(=O)Nc1cc(C(=O)Nc2cc(C(=O)N3CC(CCl)c4c3cc(N)c3ccccc43)nn2C)nn1C (stereo unspecified),6.43,6.67,6.60,7.31,–,–,–,–
CC(=O)Nc1ccc2[nH]c(C(=O)N3CC(CCl)c4c3cc(N)c3ccccc43)cc2c1 (stereo unspecified),7.90,8.28,8.12,7.76,–,–,–,–
COc1cc(OCCN(C)C)c2[nH]c(C(=O)N3CC(CCl)c4c3cc(N)c3ccccc43)cc2c1 (stereo unspecified),8.43,8.72,8.72,8.38,–,–,–,–
Nc1cc2c(c3ccccc13)C(CCl)CN2C(=O)c1cc2cc(NC(=O)c3cc4ccccc4o3)ccc2[nH]1 (stereo unspecified),8.70,8.89,8.82,8.46,–,–,–,–
COc1cc2cc(C(=O)N3CC(CCl)c4c3cc(N)c3ccccc43)[nH]c2cc1OCCN(C)C (stereo unspecified),8.44,8.70,8.68,8.28,–,–,–,–
COc1cc2cc(C(=O)N3CC(COS(C)(=O)=O)c4c3cc(N)c3ccccc43)[nH]c2c(OC)c1OC (stereo unspecified),9.32,9.40,9.34,8.92,–,–,–,–
CCCC(=O)Nc1cc(/C=C/C(=O)N2CC(CCl)c3c2cc(N)c2ccccc32)n(C)c1 (stereo unspecified),7.51,8.23,7.80,7.66,–,–,–,–
Nc1ccc2[nH]c(C(=O)N3CC(CCl)c4c3cc(N)c3ccccc43)cc2c1 (stereo unspecified),8.60,9.08,8.96,8.52,–,–,–,–
CC(=O)Nc1cc(/C=C/C(=O)N2CC(CCl)c3c2cc(N)c2ccccc32)n(C)n1 (stereo unspecified),7.97,8.31,8.27,7.89,–,–,–,–
COc1ccc(/C=C/C(=O)N2CC(CCl)c3c2cc(N)c2ccccc32)cc1 (stereo unspecified),10.05,10.05,10.24,9.62,–,–,–,–
COc1ccc2[nH]c(/C=C/C(=O)N3CC(CCl)c4c3cc(N)c3ccccc43)cc2c1 (stereo unspecified),9.55,9.64,9.66,9.32,–,–,–,–
CC(=O)Nc1cccc(/C=C/C(=O)N2CC(CCl)c3c2cc(N)c2ccccc32)c1 (stereo unspecified),8.57,9.07,8.82,8.82,–,–,–,–
COc1cccc(/C=C/C(=O)N2CC(CCl)c3c2cc(N)c2ccccc32)c1 (stereo unspecified),9.43,9.20,9.38,9.17,–,–,–,–
"COc1cc2cc(C(=O)N3CC(CCl)c4c3cc(N)c3ccccc43)[nH]c2c(OC)c1OC (single isomer, unassigned; (-))",–,–,–,–,7.85,8.15,8.57,8.10
"COc1cc2cc(C(=O)N3CC(CCl)c4c3cc(N)c3ccccc43)[nH]c2c(OC)c1OC (single isomer, unassigned; (+))",–,–,–,–,9.68,9.89,9.85,9.27
CC(=O)Nc1ccc(/C=C/C(=O)N2CC(CCl)c3c2cc(N)c2ccccc32)cc1 (stereo unspecified),8.59,8.92,8.85,8.57,–,–,–,–
CN(C)CCOc1ccc(/C=C/C(=O)N2CC(CCl)c3c2cc(N)c2ccccc32)cc1 (stereo unspecified),8.82,9.20,9.25,8.72,–,–,–,–
CN(C)CCOc1ccc2[nH]c(C(=O)N3CC(CCl)c4c3cc(N)c3ccccc43)cc2c1 (stereo unspecified),8.39,8.89,8.77,8.15,–,–,–,–
